An excerpt weighted towards active compounds, which were near 3.5% of everything screened.
Env fusion inh: inhibitors of HIV Env-mediated cell fusion; HeLa-JRFL Env/CEM21 cell fusion, luciferase; inhibition, % at 12.3 µM; 360,000 tested, 1.1% active; AID 651610;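 active = mean replicate inhibition score of at least 50 and every replicate individually at or above 50; inconclusive = only one of the two criteria met; inactive = mean below 50 and not all replicates reaching 50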;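 also: 0% = plate neutral controls and 100% = maraviroc near 300 nM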
Wnt bcat act: activators of Wnt/beta-catenin signaling; activation, % at 9.35 µM; AID 743398; Wnt/beta-catenin reporter cell assay, activator, plate reader; 300,000 tested, 1.2% active; in the data active = activation above about 30%, passing the limit was not always enough; inconclusive = no clear call, values can overlap the other calls;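 also: 0% = neutral control wells and 100% = positive control wells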
esBAF inh: blocks esBAF chromatin remodeling in mouse ES cells; Bmi1-luciferase knock-in reporter, 24 h; 100% = twice the neutral-well signal; AID 602393; 350,000 tested, 2% active; reporter increase, % at 12.5 µM; in the data active = activation above about 40%; inconclusive = no clear call, values can overlap the other calls;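 also: 0% = median of the plate's neutral control wells and 100% = double that signal; a rise in the Bmi1 reporter signal indicates esBAF inhibition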
ERAP1 inh: inhibitors of human ERAP1 aminopeptidase; 340,000 tested, 0.15% active; inhibition, % at 10.7 µM; recombinant ERAP1, Leu-AMC fluorescence, 60 min; Q9NZ08;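 active = mean replicate inhibition of at least 30%, or all replicates individually reaching that 30% level; inactive = mean below 30% and not every replicate reaching it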;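 also: 0% = neutral control wells and 100% = L-leucinethiol positive control wells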
MITF TRPM1 HTS: MITF TRPM1 promoter activation in melanoma cells | 300,000 tested, 0.75% active | SK-MEL-5 TRPM1-promoter luciferase, 24 h; % of positive control, neutral wells = 0 | AID 588334 | activation, % at 12.5 µM;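 active = mean activation of at least 80% with every replicate also reaching 80%; inconclusive = mean reaches 80% but some replicate falls short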;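 also: 0% = neutral control wells and 100% = parthenolide positive control wells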
Cneo AK release: causes C. neoformans cell lysis | 360,000 tested, 0.2% active | adenylate kinase release luminescence, 4 h; normalised: neutral wells 0, clomiphene wells 100 | lysis activity, % at 15 µM;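 active = mean lysis activity across replicates of at least 80%, whatever share of replicates individually reach that level; inactive = mean lysis activity below 80%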
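Material: C. neoformans cells | Amount: Yeast cell density of 5 × 10^6 cells/mL | Medium: Fresh YPD growth medium | Dosing: Single dose | Times: Static 4 h at 37 °C with compound, 1 h detection | Detection: AK luminescence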
The depositor's hits bear a star; ? = inconclusive; nt = no result given; ! = a repeat was not active; [ ] = remark or other dose.

SMILES	Env fusion inh	Wnt bcat act	esBAF inh	ERAP1 inh	MITF TRPM1 HTS	Cneo AK release
O=Nc1c2nc3ccccc3n(O)c-2c2ccccc12	-287	40*	48*	nt	nt	-1
Cc1ccc(CNC(=O)CSc2nc3ccsc3c(=O)n2NC(=O)c2ccccc2)cc1	29	nt	13	nt	1	0
Cc1c(C(=O)NNC(=O)c2ccccc2O)oc2ccccc12	-15	1	59*	0	nt	1
CC(C)NC(=O)NCC[C@H]1CC[C@H](NC(=O)CCN2CCCCC2)[C@H](CO)O1	nt	nt	-5	-2	nt	1
O=[N+]([O-])c1ccc(NN=Cc2ccccc2O)nc1	-61	-8	-48	1	3	8
CCn1c(=N)n(CC(=O)c2ccc(Br)s2)c2ccccc21	20	-11	59*	3	34	-1
O=C(CSc1nnc(-c2ccccc2F)o1)NC1CC1	nt	11	20	2	25	2
CC(=O)c1ccc(OCc2cc(C(=O)NCC3CCCCO3)no2)cc1 (centres undefined)	-13	-2	nt	-2	32	nt
CCN(CC)c1ccc2cc(-c3nc4ccccc4[nH]3)c(=O)oc2c1	nt	nt	-34	nt	-80	-5
COc1ccc(/C=N/Nc2nccnc2Cl)cc1	nt	nt	-50	nt	1	0
O=C(C[C@@H]1CC[C@H](NC(=O)C2CCC2)[C@@H](CO)O1)NCc1ccncc1	-20[16.7 µM]	nt	-3	1	nt	0
O=C(CN1C(=O)CCC1=O)Nc1nc(-c2nc3ccccc3s2)cs1	20	10	40	0	92*	-2
CCOc1ccccc1CN1CCC(CO)(CCOc2ccccc2)CC1	5	-3	nt	9	5	nt
Cc1noc(C)c1NC(=O)Nc1ccc2c(c1)C(=O)N([C@H](C)CO)C[C@H](C)[C@@H](CN(C)Cc1ccc(C(F)(F)F)cc1)OCCCC[C@H](C)O2	18[16.7 µM]	nt	-4	3	nt	1
Cc1cccc(NC(=O)Nc2ccc3c(c2)C(=O)N(C)[C@H]2CC[C@@H](CC(=O)NCc4ccccc4Cl)O[C@@H]2CO3)c1	11[16.7 µM]	nt	17	3	nt	-2
CC(=O)N(C)C[C@@H]1Oc2cc(C#CC(C)(C)O)ccc2S(=O)(=O)N([C@H](C)CO)C[C@@H]1C	-7[16.7 µM]	nt	-4	0	nt	4
CCOC(=O)C1(Cc2ccccc2)CCCN(C(=O)COc2ccccc2OC)C1 (centres undefined)	-23	39*	nt	2	nt	nt
O=C(NCc1ccco1)c1ccc(Cn2c(=O)c3ccccc3n(Cc3ccc(Cl)cc3)c2=O)cc1	119*	nt	0	nt	nt	-2
Cc1nn(C)c(C)c1S(=O)(=O)N1CCCC(C(=O)N2CCN(c3ccc(Cl)cc3)CC2)C1 (centres undefined)	63*	-3	5	nt	-13	-4
CO[C@@H]1CN(C)C(=O)c2cc(NC(C)=O)ccc2OC[C@H](C)NC[C@@H]1C	3[16.7 µM]	nt	-3	-4	nt	-3
Cc1cc(=O)oc2cc(NC(=O)c3cccc(S(C)(=O)=O)c3)ccc12	-28	7	?	0	93*	1
COc1ccc(S(=O)(=O)N(C)C[C@@H]2Oc3ccc(NC(=O)Nc4ccc(F)cc4)cc3CC(=O)N([C@@H](C)CO)C[C@@H]2C)cc1	5[16.7 µM]	nt	4	nt	nt	2
CCCCCOc1ccc(CN2CCOCC2)cc1Cl	-73	14	50*	nt	nt	-1
CSCC[C@H](NC(=O)[C@@H]1Cc2ccccc2CN1)C(=O)NC[C@H]1CC[C@H](C(=O)O)CC1	2	0	-1	-2	92*	0
CO[C@@H](CN(C)CC1CCOCC1)[C@H](C)CN(C(=O)Nc1ccc(F)cc1)[C@@H](C)CO	nt	nt	0	-5	nt	-5
COc1ccc(NC(=O)c2cccc(NC(=O)c3ccccc3)c2)cc1	4	2	41*	-1	nt	-2
C/C(N)=C(/C#N)C(=O)COC(=O)c1cc(C)n(-c2ccc(F)cc2)c1C	-44	-3	67*	1	69	-2
CCc1ccc(NC(=O)c2cc(CC(C)C)on2)cc1	0	59*	71*	3	nt	-2
